Measurements from ChEMBL document CHEMBL4513216, “Probing the Open Global Health Chemical Diversity Library for Multistage-Active Starting Points for Next-Generation Antimalarials” (ACS Infect Dis, 2020).

Test: Toxicity liver stage against HepG2, at 10uM
Format: cell-based
Set-up: test concentration 10 uM, cell line HepG2-A16-CD81EGFP
Details: human, HepG2-A16-CD81EGFP cells; read-out: INHIBITION
Outline: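 Uninfected HepG2-A16-CD81EGFP cells, 3 × 10^3 per well, 1536-well, plated on prespotted compound at 10 μM final, parasite-free screening media added to match infected plates; puromycin 10 μM positive, DMSO 0.5% negative; run in parallel with 48 h PbLuc assay at 37 °C, 5% CO2; viability by CellTiter-Glo luminescence, normalized to controls.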

Row | Compound | cytotoxicity at 10 µM [%]
1 | COc1cnc(CN2CC(=O)N(c3ccc(C)cc3)CC2C)cc1O (stereo not given) | 4.01
2 | CS(=O)(=O)CCN1CC(c2ccccc2)(c2ccccc2)CCC1=O | 0.623
3 | N[C@H]1CN(C(=O)CCC(F)(F)F)C[C@@H]1c1ccccc1 | 6.95
4 | O=C(c1ncc[nH]1)N1CCC(n2cc(-c3cccc(Cl)c3)nn2)CC1 | 5.28
5 | CN1CCN(C2CCN(CCOc3ccc(Cl)cc3)CC2)C1=O | -5.36
6 | c1ccc(-c2nccc(CNC3CCc4ncnn4C3)n2)cc1 (stereo not given) | 0.787
7 | CC(C)c1nccn1C1CCCN(C(=O)CCNS(C)(=O)=O)C1 (stereo not given) | -3.71
8 | CCC(O)CN1CCN(C(=O)c2cc(Cl)cc3cccnc23)CC1 (stereo not given) | -13.7
9 | Cc1cc(C(=O)NCc2ccnc(N3CCN(C)CC3)c2)sc1C | -11.7
10 | Cc1cnn(CC2CCCCN2Cc2nc(C)c3ccccc3n2)c1 (stereo not given) | -8.54
11 | O=c1[nH]c(CCN2CCCCC2Cn2cccn2)nc2ccccc12 (stereo not given) | -16.4
12 | CC(C)c1nnc(CN2CCN(CC(O)c3ccccc3)CC2)o1 (stereo not given) | -7.03
13 | CC(Cn1ccnc1)NC(=O)N(C)Cc1ccc2c(c1)OCCO2 (stereo not given) | -29.5
14 | COC(=O)C(c1cc(F)ccc1F)N(C)C(=O)c1ccccn1 (stereo not given) | -2.72
15 | N#Cc1ccc(OCCCN2CCOC(Cn3cncn3)C2)cc1 (stereo not given) | -0.0581
16 | Cc1cc(C)n(CC2CCCN2CC(=O)N(C)CCC#N)n1 (stereo not given) | -14.8
17 | Cc1cc(C)c(CNC(=O)NCC(O)COc2ccccc2)c(=O)[nH]1 (stereo not given) | -5.75
18 | CS(=O)(=O)NC1CCN(C(=O)NCCNc2ccccn2)CC1 | -0.685
19 | CCc1nc(CN(C)CC(c2cccs2)N2CCOCC2)no1 (stereo not given) | -2.36
20 | Cc1nn(C)c(N(C)C)c1CNCCCN(C)S(C)(=O)=O | -4.07
21 | O=C(Nc1ncn(CC(=O)N2CCCCCC2)n1)C1CCCO1 (stereo not given) | -4.56
22 | Cc1cc(CNCc2c(C)nn(C)c2N2CCOCC2)no1 | -8.11
23 | Cc1nc(C)n(CC2CCCN2Cc2nc(-c3cccs3)no2)n1 (stereo not given) | -4.02
24 | Cc1cc(CN2CCN(CC(O)c3ccccc3)CC2)no1 (stereo not given) | -14.4
25 | COc1ccc(CC(=O)NC2(C)CCS(=O)(=O)C2)cc1F (stereo not given) | 2.05
26 | Cc1cc(CN(C)C(=O)c2ccc(Cl)c(S(C)(=O)=O)c2)no1 | -2.77
27 | O=C(C1CCN(c2snc3ccccc23)CC1)N1CCCCCC1 | 11.7
28 | CCn1cnnc1CNC(=O)c1ccc(Cl)cc1F | -0.457

Row | Compound | cytotoxicity at 10 µM [%]
29 | CC1CCN(S(=O)(=O)NCCCn2cncn2)CC1 | -4.91
30 | c1csc(-c2nc(CN3CCOC(Cn4cccn4)C3)co2)c1 (stereo not given) | -11.1
31 | O=C(CCC(=O)N1CCCC1c1cccs1)N1CCc2sccc2C1 (stereo not given) | -8.45
32 | Cc1cnn(CC2CCCCN2Cc2nc(-c3ccoc3)no2)c1 (stereo not given) | -7.2
33 | O=C(c1ccccc1OCC1CC1)N1CCCC(n2ccnc2)C1 (stereo not given) | -1.8
34 | Cc1cn2c(n1)CCC(NC(=O)c1cnc(C)nc1C(C)C)C2 (stereo not given) | -0.144
35 | COCCn1c(=O)n(C)c(=O)c2ccc(C3CCC(CN)CC3)nc21 (stereo not given) | -0.2
36 | COCCN1C[C@@H](C)[C@@]2(COCCN(C(=O)c3ccccn3)C2)C1 | 9.58
37 | CCN1CCC2(CC1)C(=O)N(c1ccc(C)nc1)CCN2CC(C)C | 16.4
38 | Cn1nc(C2CCCN(Cc3cc(F)cc(F)c3)C2)c2nccnc21 (stereo not given) | -16.3
39 | c1cnc(NCc2ncn3c2CN(Cc2cccnc2)CCC3)nc1 | -8.81
40 | Cc1nc2c(c(NC(C)C)n1)CCN(C1CCOCC1)CC2 | 9.26
41 | CN(Cc1cccnc1)[C@@H]1CN(Cc2cnn(C)c2)[C@@H]2CCCO[C@H]12 | -2.1
42 | Cc1cccc(CN2C(=O)CO[C@@H]3CN(Cc4nccn4C)C[C@H]32)c1 | -16.7
43 | Cc1nc(CN2CCC3(CCCN(Cc4cccnc4)C3)C2=O)cs1 (stereo not given) | 20.8
44 | COCCN1CCO[C@@H]2CN(Cc3ccccn3)C[C@@H]2C1 | -3.06
45 | c1coc(CN2C[C@@H]3OCCN(CCN4CCCC4)[C@@H]3C2)c1 | -1.52
46 | CCOC(=O)C1CN(CC2CC2)Cc2ncn(CC)c21 (stereo not given) | 12.2
47 | COc1c(CNC2CCc3c(Cl)cccc32)c(C)nn1C (stereo not given) | 13.3
48 | Cc1nc(CN2CCO[C@@H]3CN(C(=O)NC(C)C)CC[C@@H]3C2)cs1 | 0.41
49 | c1cncc(C2COC3(CCN(Cc4nccs4)CC3)C2)c1 (stereo not given) | 1.7
50 | O=S(=O)(C1CC1)N1Cc2[nH]nc(COCC3CC3)c2C1 | 16.4
51 | Cc1cc(CN2C[C@H]3CCC[C@@]3(COCC3CCOCC3)C2)no1 | 0.073
52 | O=C(NC1CCC1)[C@H]1C[C@@H]2[C@@H](C1)OCCN2CC1CC1 | -2.17
53 | Cc1cccc(-n2cc3[nH]c(=O)[nH]n3c2=O)c1 | 2.48
54 | COc1cccc(-n2cc3[nH]c(=O)n(Cc4cccc(F)c4)n3c2=O)c1 | 0.647
55 | Cc1nc(=O)c(CC(=O)N2C[C@H]3CC[C@@H](C2)N(CC2CCC2)C3)c(C)[nH]1 | 9.6
